Laboratory results published in ChEMBL document CHEMBL4118103, “Synthesis and Bioactivity Investigation of the Individual Components of Cyclic Lipopeptide Antibiotics” (J Med Chem, 2018).
Values after ≈ are worked out from the molar mass of the structure shown. Bridge positions count the residues as written; N and C are the ends. Square brackets hold non-standard residues; d marks the D form. Peptide text beside a SMILES is read from it. * marks the point of attachment. Heptanoyl(6-Me) = CC(C)CCCCC(=O)*; Dab = NCC[C@H](N)C(=O)O

What was measured:
Mus musculus [1] = assay: Nephrotoxicity in ICR mouse assessed as pale tubular casts at 2.5 mg/kg, iv bid for 7 days measured after 2 hrs post last dose by hematoxylin and eosin staining based assay; assay type: toxicity, organism-based; details: in vivo
How it was run: (§1)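 ICR mice, 18-22 g, 4 weeks old, n=8 per group (4 male, 4 female); component in saline (0.25 mg/mL, kept at 4 °C) given iv at 2.5 mg/kg twice daily, 8 h apart, for 7 days. Kidneys taken 2 h after last dose, formalin-fixed, paraffin-embedded, sectioned, H&E stained and examined by light microscopy; saline controls included.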

Mus musculus [2] = assay: Nephrotoxicity in ICR mouse assessed as tubular dilation at 2.5 mg/kg, iv bid for 7 days measured after 2 hrs post last dose by hematoxylin and eosin staining based assay; assay type: toxicity, organism-based; details: in vivo; how it was run: as §1
Acinetobacter baumannii = assay: Antibacterial activity against Acinetobacter baumannii ATCC 19606 after 18 hrs by agar dilution method; assay type: functional; details: ATCC 19606 = CIP 70.34 = JCM 6841, 18 h
How it was run: (§2)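 Serial two-fold agar dilution per CLSI; bacteria cultured in Mueller-Hinton broth, inoculum about 10^4 cfu/spot; final concentrations 0.03-128 µg/mL; plates incubated 35 °C for 18 h. MIC = lowest concentration preventing visible growth; representative of at least two independent experiments, a third run when the two disagreed.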

Escherichia coli [3] = assay: Antibacterial activity against extended-spectrum beta-lactamase producing Escherichia coli isolate 14-11 after 18 hrs by agar dilution method; assay type: functional; details: isolate 14-11, 18 h; how it was run: as §2
[4] = (§3) Cytotoxicity against African green monkey Vero cells after 72 hrs by MTT assay; assay type: cell-based; details: chlorocebus sabaeus, Vero cells
How it was run: (§4)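 Vero cells seeded at 2x10^3 cells/well, incubated 24 h at 37 °C, 5% CO2, then exposed to compound 72 h; MTT added for 2 h, medium removed, formazan dissolved in DMSO, absorbance read at 570 nm. Viability relative to untreated cells (100%); CC50 as mean ± SD of three independent experiments, each in triplicate.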

Klebsiella pneumoniae [5] = assay: Antibacterial activity against NDM-1 producing Klebsiella pneumoniae ATCC BAA-2146 after 18 hrs by agar dilution method; assay type: functional; details: ATCC BAA-2146, 18 h; how it was run: as §2
[6] = Acute toxicity in iv dosed ICR mouse assessed as survival measured daily for 7 days; assay type: organism-based; details: in vivo
How it was run: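 ICR mice, 18 to 22 g, 4 weeks old, 10 per group (5 male, 5 female). Four to five intravenous dose groups per compound. Survival recorded daily for 7 days. LD50 (dose per kg body weight lethal to 50%) calculated by the Bliss method. LD50 values compared by one-way ANOVA.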

Mus musculus [7] = assay: Nephrotoxicity in ICR mouse assessed as induction of prominent nuclei at 2.5 mg/kg, iv bid for 7 days measured after 2 hrs post last dose by hematoxylin and eosin staining based assay; assay type: toxicity, organism-based; details: in vivo; how it was run: as §1
Klebsiella pneumoniae [8] = assay: Antibacterial activity against extended-spectrum beta-lactamase producing Klebsiella pneumoniae 700603 after 18 hrs by agar dilution method; assay type: functional; details: Klebsiella pneumoniae, 700603, 18 h; how it was run: as §2
Escherichia coli [9] = assay: Antibacterial activity against Escherichia coli ATCC 25922 after 18 hrs by agar dilution method; assay type: functional; details: ATCC 25922, 18 h; how it was run: as §2
Pseudomonas aeruginosa = assay: Antibacterial activity against Pseudomonas aeruginosa ATCC 27853 after 18 hrs by agar dilution method; assay type: functional; details: ATCC 27853, 18 h; how it was run: as §2
Vero = assay: as §3; assay type: cell-based; details: chlorocebus sabaeus, vero, 72 h; how it was run: as §4

| Molecule | Activity (Mus musculus [1]) | Activity (Mus musculus [2]) | MIC (Acinetobacter baumannii) | MIC (Escherichia coli [3]) | CC50 at 72 h [4] | MIC (Klebsiella pneumoniae [5]) | LD50 at 168 h [6] | Activity (Mus musculus [7]) | MIC (Klebsiella pneumoniae [8]) | MIC (Escherichia coli [9]) | MIC (Pseudomonas aeruginosa) | CC50 (Vero) |
| --- | --- | --- | --- | --- | --- | --- | --- | --- | --- | --- | --- | --- |
| CC(C)CCCCC(=O)N[C@@H](CCN)C(=O)N[C@H](C(=O)N[C@@H](CCN)C(=O)N[C@H]1CCNC(=O)[C@H]([C@@H](C)O)NC(=O)[C@H](CCN)NC(=O)[C@H](CCN)NC(=O)[C@H](CC(C)C)NC(=O)[C@@H](CC(C)C)NC(=O)[C@H](CCN)NC1=O)[C@@H](C)O [COLISTIN B] ({Heptanoyl(6-Me)}-[Dab]T[Dab][Dab][Dab][dL]L[Dab][Dab]T; lactam 4-C) | Non-Toxic | Non-Toxic | 0.5 µg/mL (≈ 0.433 µM) | 0.5 µg/mL (≈ 0.433 µM) | 244 µg/mL (≈ 211 µM) | 1 µg/mL (≈ 0.865 µM) | 11.3 mg/kg | Non-Toxic | 1 µg/mL (≈ 0.865 µM) | 0.5 µg/mL (≈ 0.433 µM) | 2 µg/mL (≈ 1.73 µM) | – |
| CC(C)CCCCC(=O)N[C@@H](CCN)C(=O)N[C@H](C(=O)N[C@@H](CCN)C(=O)N[C@H]1CCNC(=O)[C@H]([C@@H](C)O)NC(=O)[C@H](CCN)NC(=O)[C@H](CCN)NC(=O)[C@H](CC(C)C)NC(=O)[C@@H](Cc2ccccc2)NC(=O)[C@H](CCN)NC1=O)[C@@H](C)O [POLYMYXIN B2] ({Heptanoyl(6-Me)}-[Dab]T[Dab][Dab][Dab][dF]L[Dab][Dab]T; lactam 4-C) | Toxic | Toxic | 0.5 µg/mL (≈ 0.42 µM) | 0.5 µg/mL (≈ 0.42 µM) | 159 µg/mL (≈ 134 µM) | 1 µg/mL (≈ 0.841 µM) | 12.6 mg/kg | Toxic | 1 µg/mL (≈ 0.841 µM) | 0.5 µg/mL (≈ 0.42 µM) | 2 µg/mL (≈ 1.68 µM) | – |
| COLISTIN | – | – | – | – | – | – | – | – | – | – | – | 95 µg/mL |
